Only some compounds are listed: those with a hit (about 1.9% of all), similar ones and a draw of the others.
Jurkat NFkB inh = lowers PMA/ionomycin-induced NF-kB signal in Jurkat cells; PMA/ionomycin-induced NF-kB luciferase reporter, luminescence; inhibition, % at 4 µM; actives 0.53% (n = 330,000); in the data active = inhibition above about 50%
aSyn UTR inh = 5' untranslated region of α-synuclein, MLPCN primary screen. alpha-synuclein 5'UTR reporter, inhibitor activity. inhibition, % (tested at 7.5 µM). actives 0.82% (n = 300,000); in the data active = inhibition above about 60%;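 also: H4 neuroglioblastoma cells stably carrying SNCA 5'UTR luciferase fusion; 0% = DMSO wells and 100% = positive control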
697 NFkB inh = inhibitors of the PMA/ionomycin-induced NF-kB reporter in 697 B cells; 697 B-cell NF-kB luciferase reporter, 16 h; actives 0.33% (n = 330,000); inhibition, % at 4 µM; in the data active = inhibition above about 35%
Lipid droplet = hepatic lipid droplet formation modulation | AML12 mouse hepatocytes, oleate lipid droplets, BODIPY imaging | inhibition, % at 6.5 µM | actives 0.4% (n = 240,000) | AID 1656;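 active = lipid droplet intensity inhibited by at least 50%, with more than 500 cells counted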
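Assay system: AML12 hepatocytes (mouse); Probe or stimulus: oleic acid at 100 µM to induce lipid droplet formation; Dosing: compound at 6.5 µM only; Schedule: compound with oleate, overnight; Detection: fluorescence imaging, 20x objective, two fields per well; Measure: % inhibition of lipid droplet signal.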
H9c2 TAG inh = triacylglycerol accumulation inhibition; actives 0.66% (n = 230,000); inhibition, % at 12.5 µM; AID 651582; H9c2 cells, Nile Red lipid (TAG) fluorescence; cells loaded with 200 µM oleic acid;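 active = pattern-corrected inhibition of lipid staining of at least 50% with the nuclear-stain viability signal not falling by more than 50%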;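 also: 0% = DMSO wells and 100% = triacsin C control wells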
APP transl inh = APP translation inhibition. SH-SY5Y APP 5'UTR-luciferase reporter, luminescence. inhibition, % at 2 µM. actives 0.82% (n = 190,000). AID 1285;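 active = inhibition above a set limit, derived from the sample mean plus 3 SD, cut at about 45% in these data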
An asterisk follows results filed as active; ? = inconclusive; . = no result given.

SMILES	Jurkat NFkB inh	aSyn UTR inh	697 NFkB inh	Lipid droplet	H9c2 TAG inh	APP transl inh
c1ccc(-[n+]2nc(Nc3cccc4ccccc34)sc2-c2c3ccccc3cc3ccccc23)cc1	25.7	.	-1.5	.	106.3*	.
Cc1cccc2sc(NNC(=O)c3ccc(S(=O)(=O)N4CCCC(C)C4)cc3)nc12 (stereo unspecified)	.	77.6*	.	12.5	2.7	34.7
O=C(N/N=C\c1cc(Cl)ccc1O)c1ccc(S(=O)(=O)N2CCCCC2)cc1	31.8	112.5*	-67.2	9.2	.	73.0*
Cc1nn(Cc2cccc(F)c2)c(C)c1NC(=O)c1ccc(COc2ccccc2Cl)cc1	15.7	68.8*	10.2	-3.0	.	-3.9
CCCNC(=O)CCn1nc(-c2ccc(Cl)cc2)c2ccccc2c1=O	-11.0	82.1*	-25.4	4.0	-2.6	.
Cc1nn(Cc2ccc(Cl)cc2)c(C)c1NC(=O)c1cc(-c2ccc3c(c2)OCO3)on1	43.7	?	21.3	.	.	11.4
O=C(NCCc1ccc(Cl)cc1)C1CCC(CNc2nc(=S)[nH]c3ccccc23)CC1 (stereo unspecified)	0.1	64.5*	-26.8	-12.4	7.5	-6.4
C(=N/n1c2ccccc2c2ccccc21)/c1ccco1	1.7	-3.7	7.8	-0.9	-9.4	-12.4
Cc1ccc(NC(=O)CC(=O)c2ccccc2)cc1C	-44.2	-116.7	-12.7	-4.1	.	.
O=[N+]([O-])c1ccc(Cl)cc1Sc1cccc2cccnc12	3.1	11.7	-0.3	-6.4	-3.0	-4.0
COc1ccc(CCN2CCC(Nc3nc4ccccc4n3Cc3ccc(F)cc3)CC2)cc1	48.5	102.5*	-17.1	-61.5	45.2	2.8
Oc1c(N=Nc2ccccn2)ccc2ccccc12	47.1	73.7*	-183.9	.	70.5*	82.2*
Cc1ccc(C)c(S(=O)(=O)N2CCN(C(=O)CSc3ccccc3F)CC2)c1	-0.7	5.1	-4.3	-10.2	-13.0	.
COc1ccc([C@H]2C[C@@H](n3cc(-c4ccc(F)cc4)nn3)[C@H](O)CN2CC2CCCCC2)cc1	.	.	.	.	-3.1	.
O=C(c1cccc(S(=O)(=O)Nc2cccc(C(F)(F)F)c2)c1)N1CCOCC1	2.0	-5.4	8.7	-5.4	-7.0	.
CCC(NC(=O)Nc1nnc(C(F)(F)F)s1)(C(F)(F)F)C(F)(F)F	20.1	108.9*	-117.2	.	-48.1	-1.8
CC(C)C(=O)Nc1ccc(N2CCN(c3ccc(F)cc3)CC2)cc1	15.0	3.4	8.4	9.6	0.1	20.7
O=[N+]([O-])c1ccc(/C=C/C2=NN(c3ccccc3)C(c3ccco3)C2)o1 (stereo unspecified)	.	24.3	.	53.6*	-299.2	-16.3
CCOc1ccc(C(=O)C(CCC(CN(C)C)C(=O)c2ccc(OCC)cc2)CN(C)C)cc1 (stereo unspecified)	.	-10.3	.	-11.9	81.2	92.5*
COc1cccc(NC(=O)NC2CCCCCCC2)c1	-71.0	-132.3	-92.8	7.8	-15.0	.
Cc1cc(OCC(=O)OCC(=O)NC2CCCCCC2)ccc1Cl	-3.9	.	-0.7	.	9.6	.
CC1CCCC(NC(=O)c2cccc(S(=O)(=O)N3CCOCC3)c2)C1C (stereo unspecified)	.	.	.	.	21.8	.
Cc1c(OC(C)C(=O)NCc2ccccn2)ccc2c3c(c(=O)oc12)CCCC3 (stereo unspecified)	-3.4	-4.8	12.7	-15.1	.	.
CCCOc1ccc(F)cc1-c1cc(C(=O)NCc2ccccc2)[nH]n1	.	.	.	.	-3.6	.
Fc1ccc(CNC(=S)NC2CCCCCC2)cc1	-1.1	-16.3	1.2	1.6	-5.6	-23.3
SMILES	Jurkat NFkB inh	aSyn UTR inh	697 NFkB inh	Lipid droplet	H9c2 TAG inh	APP transl inh
O=C1C(=O)N(CNc2ccccn2)c2ccccc21	0.8	1.5	-15.1	.	59.0*	4.2
CN(C)c1ccc(NC(=S)c2ccccn2)cc1	.	97.1*	.	-1.9	.	-58.3
N=C1/C(=C/c2cccn2Cc2ccc(Cl)cc2)C(=O)N=C2SC=CN12	12.6	-17.6	-18.8	-19.3	.	-0.3
CSc1nc2n(n1)C(C)C1=C(CCCC1=O)N2 (stereo unspecified)	6.5	12.4	0.8	22.4	6.7	-2.6
CCOC(=O)CCCCCC(=O)Nc1ccc2c(c1)C(=O)N([C@H](C)CO)C[C@H](C)[C@@H](CN(C)S(C)(=O)=O)OCCCC[C@@H](C)O2	.	.	.	.	12.4	.
Cc1ccc2nc(Cl)c(/C=N/NC(=O)[C@H]3C[C@@H]3c3ccccc3)cc2c1	10.0	-16.4	10.1	105.3*	30.5	-22.0
CC(C)(C)OC(=O)N[C@@H](Cc1ccccc1)c1nnc(S(=O)(=O)Cc2ccccc2)o1	37.3	.	-22.5	.	.	64.0*
OCCN=C1CCCc2c1[nH]c1ccc(Br)cc21	0.2	62.2*	3.9	.	0.6	-3.4
COc1cc(/C=C(\C#N)c2ccccn2)cc(OC)c1O	7.9	-48.9	13.6	8.1	7.3	.
Cc1cccc2cc3c(N)c(C#N)sc3nc12	-14.2	83.5*	-2.0	.	3.5	16.3
CCC[C@@H](CN[C@@H](CNC)C(C)C)NCCCCc1ccccc1	17.2	-13.9	10.7	-6.7	33.3	.
O=C(Nc1ccc(NC(=O)c2cccc([N+](=O)[O-])c2)cc1)c1cccc([N+](=O)[O-])c1	-20.1	-55.7	-17.3	-6.2	12.2	.
Cc1noc(C)c1S(=O)(=O)NC(=O)C1(C)CCN1C(=O)CC(c1ccccc1)c1ccccc1 (stereo unspecified)	.	.	.	.	-3.4	.
CC(C)CC(/C(O)=C(\C#N)c1nc2ccccc2[nH]1)N1C(=O)c2ccccc2C1=O (stereo unspecified)	9.6	64.9*	13.4	-11.5	-4.6	20.1
N/C(=N\OC(=O)c1ccc2ccccc2c1)c1ccccn1	-45.6	95.5*	-99.7	-5.8	.	-158.2
CCOc1ccc(C(=O)CSCCC(=O)O)cc1	16.0	68.3*	15.2	15.8	.	38.0
Cc1ccc(NC(=O)N2CCCC2C(=O)NCCC2=CCCCC2)cc1 (stereo unspecified)	17.0	17.4	6.7	.	.	48.4*
Cc1ccccc1CNC(=O)c1ccc2sc([C@H]3C[C@H](O)[C@@H](CO)O3)nc2c1	.	.	.	.	-20.6	.
CCOC(=O)c1[nH]c(C)c(C(=O)OCC)c1C	-14.1	-3.9	-11.8	.	-18.1	-18.8
O=C(CSc1ccccc1)OCC(=O)N1CCN(C(=O)c2ccco2)CC1	-2.7	.	16.8	.	2.7	.
CN(C)c1nc(-c2ccccc2)c2cnn(Cc3ccccc3)c2n1	17.7	38.1	-14.1	.	.	-5.3
Cc1ccc(/C=N/NC(=O)c2n[nH]c3c2CCCC3)cc1	25.4	76.9*	-219.8	?	29.0	.
CC(O)CNCc1ccc(-c2ccccc2)cc1 (stereo unspecified)	9.9	-10.5	-12.1	.	.	-10.0
COc1cc(NC(=O)C(C)Oc2ccccc2)c(OC)cc1NC(=O)c1ccccc1 (stereo unspecified)	-15.2	17.6	-16.6	-16.9	-19.5	.
Cc1ccc(/C=C2\CCC3=C2OC(N)=C(C#N)C3c2ccc(C)cc2)cc1 (stereo unspecified)	-16.9	-11.6	-8.8	.	-29.9	46.9*

Source: PubChem BioAssay
